From PubChem BioAssay AID588843 (Broad Institute, 2011)
Results filed as inconclusive are left out. The source made the active and inactive calls. No rule for the calls is given here.

system: ldlA CHO mSR-BI C384S, [3H]cholesterol efflux to HDL; assay: cholesterol efflux inhibition via mutant SR-BI C384S, mechanism study for SR-BI HDL uptake inhibitor project, cell-based, ldlA CHO, [3H]cholesterol, single point, dry powder (AID 588843); conditions: not given
How it was run: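 Material – ldlA CHO cells expressing Cys384S-mutant SR-BI, [3H]cholesterol-labelled · Medium – HEPES-buffered medium with 0.5% FAF-BSA · Probe or stimulus – unlabelled HDL as cholesterol acceptor, 100 µg/mL final · Times – 2-day [3H]cholesterol labelling, 1% FAF-BSA equilibration, 1-h pre-exposure, 2-h efflux · Detection – liquid scintillation counting of [3H]cholesterol in medium and cells · Read-out basis – medium [3H]cholesterol as % of cell-plus-medium total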

**Q.** `O=C(Nc1ccc(-c2nc3cc(NC(=O)c4ccc(NC(=O)c5cccc6ccccc56)cc4)ccc3[nH]2)cc1)c1ccc(NC(=O)c2cccc3ccccc23)cc1` was tested. Which outcome did it give?
**A.** The outcome was “active”.

**Q.** `CCOC(=O)N1CCC(NC(=O)c2ccc3c(c2)N(Cc2ccc(F)cc2)CCS3)CC1` was tested. Which outcome did it give?
**A.** The outcome was “active”.

same assay, conditions: at 1 µM; stronger effect = lower value

**Q.** Which cholesterol efflux does the source give for `Cc1cc(C(=O)C(C)OC(=O)C2=NNC(=O)CC2)c(C)n1-c1ccc(OC(F)F)cc1` (centres undefined) here?
**A.** Its cholesterol efflux is 16.5% (inactive).

**Q.** `O=C(Nc1ccccc1Cl)c1ccccc1NS(=O)(=O)c1ccccc1` was tested. Which cholesterol efflux did it give?
**A.** Its cholesterol efflux is 21% (inactive).

**Q.** `O=C(Nc1ccc(-c2nc3ccc(NC(=O)c4ccccc4)cc3[nH]2)cc1)c1ccccc1` was tested. Which cholesterol efflux did it give?
**A.** Its cholesterol efflux is 11.7%.

**Q.** `COc1cccc(-c2csc(N3CCN(C(=S)Nc4cccc(Cl)c4)CC3)n2)c1` was tested. Which cholesterol efflux did it give?
**A.** The cholesterol efflux was 16.6% (inactive).

**Q.** With `CC(OC(=O)c1cccc(NS(C)(=O)=O)c1)C(=O)Nc1ccc(N2CCOCC2)cc1` (centres undefined) as the compound, how does the cholesterol efflux read?
**A.** The cholesterol efflux was 10.3%.

**Q.** Which cholesterol efflux does the source give for `O=C(Nc1cc(C(F)(F)F)ccc1Cl)c1ccccc1NS(=O)(=O)c1ccc(Cl)cc1` here?
**A.** Its cholesterol efflux is 21.7% (inactive).

**Q.** For `N#Cc1sc2nc(C3CC3)cc(-c3ccc(Cl)cc3)c2c1N`, which cholesterol efflux is on record?
**A.** Its cholesterol efflux is 14.7%.

**Q.** For `O=C(Nc1cc(Cl)ccc1Cl)c1cc(Br)ccc1NS(=O)(=O)c1ccc(Cl)c([N+](=O)[O-])c1`, which cholesterol efflux is on record?
**A.** Its cholesterol efflux is 20.5% (inactive).

**Q.** For `O=C(Nc1ccc(-c2nc3cc(NC(=O)c4ccccc4Cl)ccc3o2)cc1)c1ccccc1Cl`, which cholesterol efflux is on record?
**A.** Its cholesterol efflux is 5.15%.

**Q.** With `O=C(Nc1cccc(NC(=O)c2cc([N+](=O)[O-])ccc2Cl)n1)c1cc([N+](=O)[O-])ccc1Cl` as the compound, how does the cholesterol efflux read?
**A.** Its cholesterol efflux is 14.2%.

**Q.** How did the cholesterol efflux turn out when `Cc1ccccc1NC(=O)NCC1CCN(c2ccc(S(=O)(=O)N3CCOCC3)cc2)CC1` was run?
**A.** Its cholesterol efflux is 18.4% (inactive).

**Q.** `CC(C)OCCCNC(=O)c1ccc(C2SCC(=O)N2Cc2ccco2)cc1` (centres undefined) was tested. Which cholesterol efflux did it give?
**A.** Its cholesterol efflux is 18.9% (inactive).

**Q.** How did the cholesterol efflux turn out when `COc1ccc(-c2nnn(CC(=O)N(C3CCCCC3)C(C)C(=O)NC3CCCC3)n2)cc1OC` (centres undefined) was run?
**A.** The cholesterol efflux was 14.2%.

**Q.** How did the cholesterol efflux turn out when `CCOc1ccccc1/C=C/c1onc(C)c1S(=O)(=O)N1CCC(C(=O)NC(C)(C)C)CC1` was run?
**A.** Its cholesterol efflux is 7.29%.

**Q.** Which cholesterol efflux does the source give for `O=C(Nc1ccc(-c2nc3cc(NC(=O)c4ccccc4[N+](=O)[O-])ccc3o2)cc1)c1ccccc1[N+](=O)[O-]` here?
**A.** Its cholesterol efflux is 5.43%.

**Q.** For `CCOc1ccc(NC(=O)CN2CCN(CC(=O)Nc3cc(OC)cc(OC)c3)CC2)cc1`, which cholesterol efflux is on record?
**A.** The cholesterol efflux was 17.9% (inactive).

**Q.** How did the cholesterol efflux turn out when `Cc1cc(C)n(CC(=O)NC2CCCc3c2cnn3-c2ccc(C)c(C)c2)n1` (centres undefined) was run?
**A.** Its cholesterol efflux is 17.2% (inactive).

**Q.** Which cholesterol efflux does the source give for `Cc1ccc(-c2nnc(N3CCC(C)CC3)c3ccccc23)cc1C` here?
**A.** The cholesterol efflux was 20.5% (inactive).

**Q.** How did the cholesterol efflux turn out when `O=C(Nc1ccc(Cl)cc1C(=O)c1ccc(Cl)cc1)c1cc(Br)ccc1NS(=O)(=O)c1ccc(Cl)cc1` was run?
**A.** Its cholesterol efflux is 21.7% (inactive).

**Q.** `COc1ccc(OC)c(CCNC(=O)c2ccc3c(c2)N(Cc2ccc(F)cc2)CCS3)c1` was tested. Which cholesterol efflux did it give?
**A.** Its cholesterol efflux is 16.9% (inactive).

**Q.** For `COc1ccc([C@H]2CC(=O)C=C(c3cccc4c3sc3ccccc34)C2)cc1OC`, which cholesterol efflux is on record?
**A.** Its cholesterol efflux is 18.7% (inactive).

**Q.** For `Cc1cc(C)c2c(c1)NC(c1cc3c(cc1Br)OCO3)C1CC=CC21` (centres undefined), which cholesterol efflux is on record?
**A.** Its cholesterol efflux is 19% (inactive).

**Q.** `Cc1cc(SC(C)C(=O)Nc2ncc(Cl)cc2Cl)nc2ccccc12` (centres undefined) was tested. Which cholesterol efflux did it give?
**A.** Its cholesterol efflux is 15.5%.

**Q.** For `COC(=O)c1cn(C(=O)c2cccc3ccccc23)c2ccccc12`, which cholesterol efflux is on record?
**A.** The cholesterol efflux was 19.2% (inactive).

**Q.** For `Cc1ccc2oc(-c3cccc(NC(=O)c4cc(-n5cnnc5)ccc4Cl)c3)nc2c1`, which cholesterol efflux is on record?
**A.** The cholesterol efflux was 19.7% (inactive).

**Q.** For `CCC(=O)N1CCc2cc(-c3csc(NC(=O)c4ccco4)n3)ccc21`, which cholesterol efflux is on record?
**A.** Its cholesterol efflux is 9.04%.

**Q.** `CCn1c(COc2c(C)cccc2C)nnc1SCC(=O)N1CCN(c2ccccc2)CC1` was tested. Which cholesterol efflux did it give?
**A.** Its cholesterol efflux is 17.1% (inactive).

same assay, conditions: measured here: second test run; at 1 µM; stronger effect = lower value

**Q.** How did the cholesterol efflux turn out when `O=C(Nc1ccc(-c2nc3cc(NC(=O)c4ccc(NC(=O)c5cccc6ccccc56)cc4)ccc3[nH]2)cc1)c1ccc(NC(=O)c2cccc3ccccc23)cc1` was run?
**A.** The cholesterol efflux was 7.85%.

**Q.** How did the cholesterol efflux turn out when `CCOC(=O)N1CCC(NC(=O)c2ccc3c(c2)N(Cc2ccc(F)cc2)CCS3)CC1` was run?
**A.** The cholesterol efflux was 7.46%.

**Q.** For `COc1ccc(-c2nnn(CC(=O)N(C3CCCCC3)C(C)C(=O)NC3CCCC3)n2)cc1OC` (centres undefined), which cholesterol efflux is on record?
**A.** Its cholesterol efflux is 7.04%.

**Q.** For `O=C(Nc1ccc(-c2nc3cc(NC(=O)c4ccccc4[N+](=O)[O-])ccc3o2)cc1)c1ccccc1[N+](=O)[O-]`, which cholesterol efflux is on record?
**A.** The cholesterol efflux was 3.07%.

**Q.** `CCC(=O)N1CCc2cc(-c3csc(NC(=O)c4ccco4)n3)ccc21` was tested. Which cholesterol efflux did it give?
**A.** Its cholesterol efflux is 7.93%.
